PubChem BioAssay
Active and inactive are the calls of the source.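 Rule for the calls, unless noted: active = inhibition at or above 50% at 10 µM; inactive = inhibition below 50%.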

What was measured:
[1] = inhibitors of TNFa-induced NFkB p65 translocation, primary screen, imaging, HUVEC, MLSMR starter and 10KST1 sets (AID 438;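 active = inhibition above 20% together with a positive visual image hit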;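 note: compound added about 3h40 before a 20 min TNFalpha stimulation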;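 for inhibition: signal is the nuclear over cytoplasmic p65 intensity ratio per well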); conditions: HUVEC TNFa-induced p65 nuclear translocation; cell count: measured here: nuclei count (cytotoxicity indicator), at 2.08 µM; inhibition: at 2 µM, stronger effect = higher value, 0% TNFa-plus-vehicle, 100% no-TNFa wells
[2] = reduction of polyQ htt aggregates in cells – imaging, exon1htt(103Q)mCFP cells, high-content imaging, primary screen (AID 483;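 active = visual image review flags a hit and inhibition of aggregation exceeds 20%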;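 note: compound exposure lasted 3 days before fixation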;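 for nuclei count: percent of the per-plate median nuclei count of sample wells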); conditions: exon1htt(103Q)mCFP cell line, aggregate imaging, at 2 µM; inhibition of aggregation: stronger effect = higher value; nuclei count: measured here: cell count, toxicity
[3] = endothelial E-selectin expression blockers – imaging, HUVEC, immunofluorescence, MLSMR starter and 10KST1 sets, primary screen (AID 487;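 active = visually confirmed hit in the image check and inhibition above 20%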;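 for inhibition: signal is fraction of cell area covered by stained E-selectin grains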;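 for nuclei count: 100% = median nuclei count of all wells on the same plate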); conditions: HUVEC TNFalpha-induced E-selectin immunofluorescence imaging, at 2 µM; inhibition: stronger effect = higher value; nuclei count: measured here: cell number, toxicity
[4] = target: Voltage-gated potassium channel subunit beta-2 (Rattus norvegicus) (UniProt P62483); assay: inhibitors of rat Kvbeta2 reductase activity – biochemical, NADPH fluorescence, primary screen (AID 622;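 active = fluorescence slope higher than the sample average by over 3 SD, cut at about -0.22 in these data, passing the limit was not always enough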;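 note: slope of raw intensity against log time taken from 70 to 1610 s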); conditions: recombinant KvBeta, 4-cyanobenzaldehyde reduction, at 10 µM, stronger effect = higher value
Chain of Voltage-gated potassium channel subunit beta-2 (Rattus norvegicus) (P62483 whole entry, looked up): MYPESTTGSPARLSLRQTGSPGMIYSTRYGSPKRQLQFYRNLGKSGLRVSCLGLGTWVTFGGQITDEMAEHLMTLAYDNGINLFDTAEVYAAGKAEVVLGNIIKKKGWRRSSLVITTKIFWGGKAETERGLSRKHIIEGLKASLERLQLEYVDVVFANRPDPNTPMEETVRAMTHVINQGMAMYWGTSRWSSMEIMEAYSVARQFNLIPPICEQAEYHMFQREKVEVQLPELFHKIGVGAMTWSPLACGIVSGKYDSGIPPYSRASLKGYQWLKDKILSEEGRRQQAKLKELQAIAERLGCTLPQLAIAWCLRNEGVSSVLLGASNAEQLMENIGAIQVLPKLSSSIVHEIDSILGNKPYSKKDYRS

[5] = target: Voltage-gated potassium channel subunit beta-2 (Rattus norvegicus) (UniProt P62483); assay: enhancers of rat Kvbeta2 NADPH turnover – biochemical, NADPH fluorescence, primary screen (AID 623;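 active = NADPH fluorescence slope more negative than the mean of all samples by about 3 SD, 99.7% confidence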;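 note: fluorescence intensity change per second fitted from 20 to 320 s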); conditions: Recombinant KvBeta, NADPH fluorescence decrease slope, 10 min; at 10 µM; stronger effect = lower value
[6] = target: Muscarinic acetylcholine receptor M4 (Homo sapiens) (UniProt P08173); assay: M4-linked GIRK flux change, two-sided – cell-based, HEK293 M4/GIRK, thallium flux, BTC-AM, M4 allosteric agonist project, primary screen (AID 625;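 active = fluorescence slope after compound addition differing from the mean of all tested samples at 99.7% confidence, mostly higher but some lower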;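 note: thallium influx through GIRK channels coupled to M4 in HEK293 cells with BTC-AM dye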); conditions: at 10 µM, actives lie on both sides
Chain of Muscarinic acetylcholine receptor M4 (Homo sapiens) (P08173 whole entry, looked up): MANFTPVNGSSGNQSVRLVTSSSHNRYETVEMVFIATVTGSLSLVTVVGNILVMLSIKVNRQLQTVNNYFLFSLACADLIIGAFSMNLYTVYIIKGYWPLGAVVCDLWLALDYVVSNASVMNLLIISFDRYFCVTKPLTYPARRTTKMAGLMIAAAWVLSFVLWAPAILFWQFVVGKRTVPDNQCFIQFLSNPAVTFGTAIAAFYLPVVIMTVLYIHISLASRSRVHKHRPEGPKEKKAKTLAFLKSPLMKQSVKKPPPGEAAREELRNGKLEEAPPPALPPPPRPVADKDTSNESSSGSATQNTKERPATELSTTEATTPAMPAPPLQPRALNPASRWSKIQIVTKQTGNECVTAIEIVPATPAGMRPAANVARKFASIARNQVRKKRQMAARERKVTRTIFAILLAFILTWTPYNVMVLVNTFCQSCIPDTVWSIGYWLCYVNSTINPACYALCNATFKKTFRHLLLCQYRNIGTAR
Outline: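 Material: HEK293 cells with M4 receptor and GIRK channels; Times: cells overnight at 37 °C, BTC-AM loading 1 h, reads 2 min total; Technique: kinetic BTC-AM fluorescence sampled at 1 Hz, 10 s pre-addition baseline; Read-out basis: slope over 15–24 s of trace normalized to starting intensity; Controls: carbachol positive, DMSO negative.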

[7] = blockers of RIG-like receptor reporter activation – cell-based, Sendai virus stimulus, luciferase, 10K MLSCN set, TLR/RLR signaling modifier project, primary screen (AID 602276); conditions: HEK293 RL24 IRF3 luciferase reporter, at 10 µM, stronger effect = higher value;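 note: firefly luciferase from ISG56 promoter only with Renilla not read in this screen; 0% = Sendai virus plus DMSO and 100% = medium plus DMSO without virus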
[8] = TLR3 IRF3 reporter activation blockers – cell-based, poly I:C stimulus, luciferase, 10K MLSCN set, primary screen (AID 602277;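 active = inhibition of the reporter signal at or above 50%; inactive = inhibition below 50%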); conditions: HEK293-TLR3 RL24 IRF3 luciferase reporter, at 10 µM, stronger effect = higher value

Row | Compound | cell count [1] | inhibition [1] | inhibition of aggregation [2] | nuclei count [2] | inhibition [3] | nuclei count [3] | fluorescence slope [4] | NADPH fluorescence slope [5] | fluorescence slope [6] | inhibition [7] | inhibition [8]
1 | CCn1nccc1C(=O)Nc1nccs1 | 392 | -0.5% (inactive) | -32.5% (inactive) | 108% | -45.2% (inactive) | 103% | -0.456 (inactive) | -4.4e-05 (inactive) | 0.00538 (inactive) | 16.4% (inactive) | 9.69% (inactive)
2 | CCOC(=O)C1CCCN(C(=O)c2cc(=O)c3ccccc3o2)C1 (centres undefined) | 376 | -18.9% (inactive) | -28.1% (inactive) | 114% | -38.4% (inactive) | 98.7% | -0.426 (inactive) | 2.6e-05 (inactive) | 0.00575 (inactive) | 14.5% (inactive) | 19.9% (inactive)
3 | CCOc1ccc(NC(=O)c2ccncc2)cc1 | 631 | 3.6% (inactive) | 8.2% (inactive) | 98.3% | -122% (inactive) | 106% | -0.466 (inactive) | -4.7e-05 (inactive) | 0.0047 (inactive) | -5.38% (inactive) | -19.1% (inactive)
4 | Cc1cc(C(=O)O)ccc1-n1c(C)ccc1C | 332 | -3.7% (inactive) | 0.1% (inactive) | 106% | -88.3% (inactive) | 118% | -0.554 (inactive) | -3.5e-05 (inactive) | 0.00607 (inactive) | 14.8% (inactive) | 20% (inactive)
5 | COc1ccc(-c2cc(C(=O)Nc3ccc(C)cc3)no2)cc1 | 320 | -6.5% (inactive) | -11.2% (inactive) | 108% | -9.7% (inactive) | 103% | -0.323 (inactive) | -8.4e-07 (inactive) | 0.00844 (inactive) | -20.2% (inactive) | -32.3% (inactive)
6 | CC(=O)N1CCC2(CC1)CC(=O)c1cc(OCC(=O)NCc3ccc(C)cc3)ccc1O2 | 314 | -4.7% (inactive) | 2.5% (inactive) | 78.3% | -5% (inactive) | 119% | -0.0682 (inactive) | -3.2e-06 (inactive) | 0.00521 (inactive) | 6.64% (inactive) | 5.97% (inactive)
7 | C/C(Cl)=C\Cn1c(Nc2ccc(C)cc2)nc2c1c(=O)n(C)c(=O)n2C | 533 | -1.1% (inactive) | 24.5% (inactive) | 78.9% | -73.9% (inactive) | 117% | -0.572 (inactive) | -4.2e-05 (inactive) | 0.00543 (inactive) | 16.1% (inactive) | 17.5% (inactive)
8 | Cc1ccc(C)c(-c2nc3cc(N)ccc3o2)c1 | 407 | 12.5% (inactive) | 20.6% (inactive) | 97.9% | -435% (inactive) | 124% | -0.0313 (active) | -3e-06 (inactive) | 0.00545 (inactive) | 4.93% (inactive) | 1.69% (inactive)
9 | COc1ccccc1N1CCN(C(=O)C2CC=CCC2C(=O)O)CC1 (centres undefined) | 444 | -1.8% (inactive) | -7.5% (inactive) | 87.8% | 24.2% (inactive) | 44.5% | -0.454 (inactive) | -1.2e-05 (inactive) | 0.00504 (inactive) | 18.1% (inactive) | 16.3% (inactive)
10 | CCCCOc1cccc(NC(=O)CSc2nccn2C)c1 | 397 | 2.5% (inactive) | 0.8% (inactive) | 96.8% | 6.2% (inactive) | 108% | -0.318 (inactive) | -3.3e-05 (inactive) | 0.00562 (inactive) | -4.33% (inactive) | -42.2% (inactive)
11 | Nc1nnc(-c2cc3ccccc3oc2=O)s1 | 723 | -6.8% (inactive) | 2.5% (inactive) | 94% | -72.3% (inactive) | 123% | -0.0269 (inactive) | -7.7e-06 (inactive) | 0.0038 (inactive) | -3.81% (inactive) | -27.9% (inactive)
12 | O=C(Nc1ccccc1)N(Cc1cccnc1)Cc1ccco1 | 335 | -0.7% (inactive) | 5.9% (inactive) | 97.2% | -36.9% (inactive) | 103% | -0.463 (inactive) | -3.6e-05 (inactive) | 0.00427 (inactive) | 18.2% (inactive) | 14.3% (inactive)
13 | CCN(C#N)c1nc(NC(C)C)nc(NC(C)C)n1 | 354 | 3.3% (inactive) | 14.7% (inactive) | 100% | -0.6% (inactive) | 82.6% | -0.316 (inactive) | -5.2e-05 (inactive) | 0.00491 (inactive) | 0.243% (inactive) | 9.55% (inactive)
14 | Cc1cc(N2C(=O)C3C4C=CC(C4)C3C2=O)ccc1Br (centres undefined) | 775 | 18.7% (inactive) | 0.6% (inactive) | 110% | 98.6% (active) | 42% | -0.502 (inactive) | -5.3e-05 (inactive) | 0.00619 (inactive) | -31.9% (inactive) | 100% (active)
15 | CCCCC(NC(C)=O)c1nc2ccccc2n1CCC (centres undefined) | 294 | -3.7% (inactive) | 24.6% (inactive) | 82.4% | 37.8% (inactive) | 94.3% | -0.454 (inactive) | -2.6e-05 (inactive) | 0.00541 (inactive) | 22.7% (inactive) | 16.8% (inactive)
16 | CC1=C(C(=O)OCCOC(C)C)C(c2cc3c(cc2Br)OCO3)C2=C(CCCC2=O)N1 (centres undefined) | 446 | 0.2% (inactive) | 8.5% (inactive) | 41.8% | -37.4% (inactive) | 105% | -0.485 (inactive) | 6.8e-05 (inactive) | 0.00686 (inactive) | 20.8% (inactive) | 26.6% (inactive)
17 | COC(=O)C1=C(C)NC(C)=C(C(=O)OC)C1c1cc2cc(C)ccc2[nH]c1=O | 509 | 11.1% (inactive) | -7.7% (inactive) | 102% | -103% (inactive) | 136% | -0.493 (inactive) | -2.9e-05 (inactive) | 0.00508 (inactive) | 18.9% (inactive) | 30.9% (inactive)
18 | Cc1cccc2cc(CN(Cc3nnnn3Cc3ccco3)C3CCCC3)c3nnnn3c12 | 719 | -2.8% (inactive) | 4.4% (inactive) | 113% | -14% (inactive) | 116% | -0.451 (inactive) | 3.4e-05 (inactive) | 0.00551 (inactive) | 9.99% (inactive) | 13% (inactive)
19 | Cc1nc2c3cnn(-c4ccccc4)c3ncn2n1 | 470 | 1.7% (inactive) | -9.9% (inactive) | 105% | -62.2% (inactive) | 108% | -0.406 (inactive) | 8.7e-05 (inactive) | 0.00848 (inactive) | -1.03% (inactive) | -18.2% (inactive)
20 | Cn1c2c(c(=O)n(C)c1=O)CN(CCCN1CCOCC1)CN2 | 541 | -5% (inactive) | 9.8% (inactive) | 115% | 41.5% (inactive) | 90.5% | -0.595 (inactive) | 2.4e-05 (inactive) | 0.00524 (inactive) | 8.17% (inactive) | 16.9% (inactive)
21 | CC(=O)N1CCC2(CC1)CC(=O)c1cc(OCC(=O)NCc3ccco3)ccc1O2 | 376 | 6.6% (inactive) | -16.2% (inactive) | 113% | -143% (inactive) | 97.8% | -0.253 (inactive) | 1.5e-05 (inactive) | 0.00743 (inactive) | -7.82% (inactive) | 2.06% (inactive)
22 | Cc1nc(SCC(=O)Nc2ccccc2C(F)(F)F)c2c(=O)n(C)c(=O)n(C)c2n1 | 414 | -4.7% (inactive) | 1.1% (inactive) | 120% | -111% (inactive) | 121% | -0.447 (inactive) | 8.7e-05 (inactive) | 0.0097 (inactive) | 7.4% (inactive) | 13.5% (inactive)
23 | Cc1ccc2ncnc(NCCCN3CCOCC3)c2c1 | 339 | -0.6% (inactive) | 4.8% (inactive) | 101% | -25.5% (inactive) | 115% | -0.484 (inactive) | -0.000336 (inactive) | 0.00376 (inactive) | -18.7% (inactive) | -21.1% (inactive)
24 | CC(=O)NCCn1ccc2ccccc21 | 272 | 14.1% (inactive) | 17.6% (inactive) | 93% | -55.1% (inactive) | 99.6% | -0.518 (inactive) | 0.000103 (inactive) | 0.00841 (inactive) | 16.6% (inactive) | 20.7% (inactive)
25 | O=C(CSc1nnc(Cc2ccccc2)n1C1CCCCC1)N1CCOCC1 | 367 | 7.2% (inactive) | 12.5% (inactive) | 104% | -264% (inactive) | 113% | -0.463 (inactive) | 5e-05 (inactive) | 0.00611 (inactive) | -13% (inactive) | -20.2% (inactive)
26 | CCCCC(CC)Cn1c2nc3ccccc3nc2c2c(=N)oc(C)nc21 (centres undefined) | 624 | 15.7% (inactive) | 23.1% (inactive) | 64.9% | -5.3% (inactive) | 97.3% | -0.196 (inactive) | 4.4e-06 (inactive) | 0.00498 (inactive) | 16.1% (inactive) | 15.4% (inactive)
27 | CCn1c(C(=O)OC)cc2c1ccn2-c1ccc(F)cc1 | 648 | -2.6% (inactive) | 25% (inactive) | 99.6% | -86.1% (inactive) | 105% | -0.61 (inactive) | -2e-05 (inactive) | 0.00586 (inactive) | -52.7% (inactive) | -96.4% (inactive)
28 | COc1ccc(Nc2nc(OC)nc(N3CCN(c4ccc(OC)cc4)CC3)n2)cc1 | 646 | -0.5% (inactive) | -13.1% (inactive) | 93.5% | -14.1% (inactive) | 100% | -0.555 (inactive) | -3.4e-05 (inactive) | 0.00593 (inactive) | 14% (inactive) | -11.1% (inactive)
29 | Cc1ccc(C)c(OCC(O)CN2C(C)CCCC2C)c1 (centres undefined) | 379 | 0% (inactive) | 2.7% (inactive) | 93.8% | -71.2% (inactive) | 117% | -0.526 (inactive) | 5e-05 (inactive) | 0.00528 (inactive) | 13.4% (inactive) | 26.5% (inactive)
